Data taken from ChEMBL document CHEMBL3124880, “4-(3-Chloro-5-(trifluoromethyl)pyridin-2-yl)-N-(4-methoxypyridin-2-yl)piperazine-1-carbothioamide (ML267), a potent inhibitor of bacterial phosphopantetheinyl transferase that attenuates secondary metabolism and thwarts bacterial growth” (J Med Chem, 2014).
≈ marks a conversion by molar mass, not a printed value. Calls of active or inactive are those of the source.

Assays:
[1] = biological target: T1, L-aminoadipate-semialdehyde dehydrogenase-phosphopantetheinyl transferase (Homo sapiens) (UniProt Q9NRN7); test: Inhibition of human PPTase up to 125 uM by gel-based fluorescence assay
T1 sequence (whole entry): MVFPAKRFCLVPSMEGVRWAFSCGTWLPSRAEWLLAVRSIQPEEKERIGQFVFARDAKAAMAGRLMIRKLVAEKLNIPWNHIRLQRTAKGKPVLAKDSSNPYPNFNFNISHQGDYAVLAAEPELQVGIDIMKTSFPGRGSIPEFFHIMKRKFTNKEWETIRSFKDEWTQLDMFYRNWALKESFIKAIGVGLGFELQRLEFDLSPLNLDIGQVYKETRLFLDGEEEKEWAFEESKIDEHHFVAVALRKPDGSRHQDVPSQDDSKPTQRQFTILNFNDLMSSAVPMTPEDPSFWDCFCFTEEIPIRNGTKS

Escherichia coli [2] = test: Antibacterial activity against Escherichia coli K-12 assessed as growth inhibition at 0.8 to 100 ug/mL after 16 to 20 hrs by resazurin dye-based assay; assay type: functional, organism-based
Summary of the method: (§1)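 Broth microdilution. Test article from 1 μL DMSO in 50 μL cation-adjusted Mueller Hinton II (bacteria) or RPMI 1640 (fungi), plus ~1×10^3 cfu inoculum in the same medium. Incubated 16–20 h at 30–37 °C (48 h for fungi). MIC scored visually as the first well without growth; resazurin added for imaging.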

Bacillus subtilis [3] = test: Antibacterial activity against Bacillus subtilis OKB105 assessed as effect on cellular density at 0.53 to 1.1 ug/mL after 28 hrs; assay type: functional, organism-based
Summary of the method: (§2)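 B. subtilis OKB105 cultured with compound at 0.53 or 1.1 µg/mL against a vehicle control. Culture density and surfactin titer sampled periodically over 28 h.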

Staphylococcus aureus [4] = test: Antibacterial activity against Staphylococcus aureus BK2395 in Swiss Webster mouse septicemia model assessed as increase in survival at 30 mg/kg, ip administered 4 to 48 hrs measured 3 times daily for 14 days relative to vehicle-treated control; assay type: functional, organism-based; parameters: dose 30 mg/kg
Summary of the method: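 MRSA USA500 strain BK2395 used in a mouse sepsis model. Treated animals compared with vehicle, with vancomycin as a reference treatment; survival monitored.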

[5] = Half life in CD-1 mouse at 3 mg/kg, iv; assay type: ADME, organism-based; parameters: dose 3 mg/kg, route intravenous; details: in vivo
Summary of the method: (§3)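 Male CD1 mice, 6–8 weeks old. Dosed iv at 3 mg/kg or ip at 30 mg/kg as a solution in 5% DMSO/10% Solutol in water. Plasma sampled in triplicate at eight time points over 24 h.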

[6] = AUC (infinity) in CD-1 mouse at 3 mg/kg, iv; assay type: ADME, organism-based; parameters: time infinity, dose 3 mg/kg, route intravenous; details: plasma; summary of the method: as §3
[7] = Chemical stability of the compound in HEPES buffer at room temperature measured over 48 hrs by LC/MS analysis; assay type: physicochemical
Summary of the method: (§4)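 Compound held in aqueous media over pH 2–9 and in PBS and HEPES buffers, then monitored for degradation.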

[8] = Chemical stability of the compound in PBS buffer at room temperature measured over 48 hrs by LC/MS analysis; assay type: physicochemical; summary of the method: as §4
[9] = Inhibition of Bacillus subtilis Sfp-PPTase using rhodamine-CoA/BHQ-2-YbbR as substrate preincubated for 15 mins followed by substrate addition by HTS assay
Liver microsome = test: Metabolic stability in mouse liver microsomes measured over 1 hr in absence of NADPH
Escherichia coli [10] = test: Antibacterial activity against wild type Escherichia coli BW25113 assessed as growth inhibition at 1.8 to 250 ug/mL after 16 to 20 hrs by broth dilution method; assay type: functional
Summary of the method: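 E. coli BW25113 (wild type) and JW0451 (ΔacrB) tested by broth dilution in cation-adjusted Mueller Hinton II, ~1×10^3 cfu, 16–20 h. Growth shown with resazurin. Checkerboard combination with the efflux inhibitor PAβN in the wild type.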

[11] = Cmax in CD-1 mouse at 3 mg/kg, iv; assay type: ADME, organism-based; parameters: dose 3 mg/kg, route intravenous; details: in vivo; summary of the method: as §3
[12] = Inhibition of Bacillus subtilis AcpS-PPTase using rhodamine-CoA/BHQ-2-YbbR as substrate preincubated for 15 mins followed by substrate addition by HTS assay
Summary of the method: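 AcpS-PPTase at 100 nM final in 50 mM HEPES-Na pH 7.6, 10 mM MgCl2, 0.01% Nonidet P-40, 0.01% BSA; compound preincubated 15 min at room temperature, then rhodamine-CoA (5 μM final) and BHQ-2-YbbR (12.5 μM final) added. Fluorescence read (525 ex/598 em) at start and after 60 min; difference gives rate.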

Bacillus subtilis [13] = test: Antibacterial activity against Bacillus subtilis 168 assessed as growth inhibition after 16 to 20 hrs by resazurin dye-based assay; assay type: functional; details: subsp. subtilis str. 168; summary of the method: as §1
Bacillus subtilis [14] = test: Antibacterial activity against Bacillus subtilis OKB105 assessed as inhibition of surfactin production after 28 hrs by LC-MS analysis; assay type: functional, organism-based; summary of the method: as §2
Escherichia coli [15] = test: Antibacterial activity against Escherichia coli BW25113 assessed as growth inhibition at 0.8 to 100 ug/mL after 16 to 20 hrs by resazurin dye-based assay; assay type: functional; summary of the method: as §1
Staphylococcus aureus [16] = test: Antibacterial activity against community-acquired methicillin-resistant Staphylococcus aureus BAA-1717 assessed as growth inhibition at 0.8 to 100 ug/mL after 16 to 20 hrs by resazurin dye-based assay; assay type: functional, organism-based
Summary of the method: (§5)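 Broth microdilution. Inoculum from overnight liquid cultures or 2-day colonies, ~1 × 10^3 cfu per well. Compound in DMSO added to cation-adjusted Mueller Hinton II broth (bacteria) or RPMI 1640 (fungi). Incubated at 30–37 °C for 16–20 h, or 48 h for fungi.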

[17] = Mean residence time required for 63.2% elimination of drug in CD-1 mouse at 3 mg/kg, iv; assay type: ADME, organism-based; parameters: dose 3 mg/kg, route intravenous; details: in vivo
Summary of the method: (§6)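 Male CD1 mice, 6–8 weeks old, given 3 mg/kg iv as a solution in 5% DMSO/10% Solutol in water. Plasma sampled at eight time points over 24 h, in triplicate; MRT defined as time to eliminate 63.2% of the iv dose.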

[18] = Clearance in CD-1 mouse at 3 mg/kg, iv; assay type: ADME, organism-based; parameters: dose 3 mg/kg, route intravenous; details: in vivo; summary of the method: as §3
Mus musculus = test: Toxicity in CD-1 mouse at 30 mg/kg, ip measured over 24 hrs; assay type: organism-based; parameters: dose 30 mg/kg, route intraperitoneal; details: in vivo
Summary of the method: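 Male CD1 mice, 6–8 weeks old, given 30 mg/kg ip in 5% DMSO/10% Solutol/water. Clinical observations recorded over 24 h.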

[19] = Volume of distribution in CD-1 mouse at 3 mg/kg, iv; assay type: ADME, organism-based; parameters: dose 3 mg/kg, route intravenous; details: in vivo; summary of the method: as §6
Pseudomonas aeruginosa = test: Antibacterial activity against Pseudomonas aeruginosa ATCC 9028 assessed as growth inhibition at 0.8 to 100 ug/mL after 16 to 20 hrs by resazurin dye-based assay; assay type: functional, organism-based; summary of the method: as §1
Candida albicans = test: Antifungal activity against fluconazole-sensitive Candida albicans ATCC 90028 assessed as growth inhibition at 0.8 to 100 ug/mL after 48 hrs by resazurin dye-based assay; assay type: functional, organism-based; summary of the method: as §1
Staphylococcus aureus [20] = test: Antibacterial activity against community-acquired methicillin-resistant Staphylococcus aureus USA500 assessed as growth inhibition at 0.8 to 100 ug/mL after 16 to 20 hrs by resazurin dye-based assay; assay type: functional, organism-based; summary of the method: as §5
[21] = Metabolic stability in mouse plasma at 2 hrs; assay type: ADME, cell-free; details: read-out: Stability
Summary of the method: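 Compound incubated in mouse plasma; stability measured at 2 h (Pharmaron).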

In the case of COc1ccnc(NC(=S)N2CCN(c3ncc(C(F)(F)F)cc3Cl)CC2)c1, the inhibition [1] is reported as “inactive”, the “growth inhibition (GI)” value (Escherichia coli [2]) is reported as “inactive” and the Activity (Bacillus subtilis [3]) is reported as “inactive”. For the same compound, the Activity (Staphylococcus aureus [4]) was “inactive”, the half-life [5] was 2.4 h and the AUC(0-inf) [6] was 6980 ng·h/mL. The Stability [7] was “Stable”, the Stability [8] was “Stable” and the IC50 [9] was 0.29 µM. The Stability (Liver microsome) was “Stable”, the “growth inhibition (GI)” value (Escherichia coli [10]) was “inactive” and the Cmax [11] was 4110 ng/mL. The IC50 [12] was 8.1 µM, the MIC (Bacillus subtilis [13]) was 2 µg/mL (≈ 4.63 µM) and the inhibition (Bacillus subtilis [14]) was “Dose-dependent effect”. The “growth inhibition (GI)” value (Escherichia coli [15]) was “inactive”, the “growth inhibition (GI)” value (Staphylococcus aureus [16]) was “Active” and the MRT [17] was 3.4 h. For the same compound, the clearance [18] was 7.2 mL/min/kg, the Activity (Mus musculus) was “Non-toxic” and the Vd [19] was 1.5 L/kg. For the same compound, the “growth inhibition (GI)” value (Pseudomonas aeruginosa) was “inactive”, the “growth inhibition (GI)” value (Candida albicans) was “inactive” and the “growth inhibition (GI)” value (Staphylococcus aureus [20]) was “Active”. For the same compound, the remaining at 2 h [21] was 100%.
